IC50 data for 51 molecules are collected here from PubChem BioAssay AID624066 (The Scripps Research Institute Molecular Screening Center, 2012).

Values joined by “and” are separate entries in the source; they are usually repeats but may differ in a detail not shown here. Equal values may be shown once. Active and inactive are the calls of the source.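 How the source made its calls: active means IC50 of 10 µM or lower; inactive means IC50 above 10 µM.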

The term IC50 denotes the concentration that inhibits the measured activity by half.

Insulin-degrading enzyme (Homo sapiens), sequence (P14735 whole entry, looked up): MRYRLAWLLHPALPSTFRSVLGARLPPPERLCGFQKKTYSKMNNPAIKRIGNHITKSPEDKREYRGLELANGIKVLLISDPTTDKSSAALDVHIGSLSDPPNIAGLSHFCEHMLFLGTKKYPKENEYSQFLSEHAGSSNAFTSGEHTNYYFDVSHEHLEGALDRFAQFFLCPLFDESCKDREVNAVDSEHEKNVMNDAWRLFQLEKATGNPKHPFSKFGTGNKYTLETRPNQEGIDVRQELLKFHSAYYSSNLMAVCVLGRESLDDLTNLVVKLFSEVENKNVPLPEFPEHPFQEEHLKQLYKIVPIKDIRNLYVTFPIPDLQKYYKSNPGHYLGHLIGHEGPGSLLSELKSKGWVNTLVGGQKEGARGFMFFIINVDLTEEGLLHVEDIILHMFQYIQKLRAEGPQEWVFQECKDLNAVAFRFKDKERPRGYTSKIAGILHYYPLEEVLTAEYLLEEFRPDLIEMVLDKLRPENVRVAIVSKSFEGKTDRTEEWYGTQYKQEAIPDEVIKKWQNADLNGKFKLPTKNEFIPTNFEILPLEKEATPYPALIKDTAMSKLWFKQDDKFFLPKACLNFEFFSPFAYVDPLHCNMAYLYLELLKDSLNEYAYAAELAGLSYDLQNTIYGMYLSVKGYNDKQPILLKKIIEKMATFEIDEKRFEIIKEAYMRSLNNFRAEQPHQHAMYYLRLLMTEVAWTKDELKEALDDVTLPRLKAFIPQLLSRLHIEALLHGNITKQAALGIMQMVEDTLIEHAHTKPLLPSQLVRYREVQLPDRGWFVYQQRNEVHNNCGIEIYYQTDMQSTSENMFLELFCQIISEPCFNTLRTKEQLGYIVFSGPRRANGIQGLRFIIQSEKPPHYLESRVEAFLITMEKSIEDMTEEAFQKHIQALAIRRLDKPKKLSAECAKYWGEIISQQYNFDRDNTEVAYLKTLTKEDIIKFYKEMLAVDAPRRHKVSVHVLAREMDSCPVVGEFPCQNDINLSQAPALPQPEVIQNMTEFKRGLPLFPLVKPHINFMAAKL

The target in the experiment is Insulin-degrading enzyme (Homo sapiens) (UniProt P14735). As to the kind of experiment: IDE inhibitors with FRET1 peptide substrate, late-stage follow-up, artefact control for IDE inhibitor project, biochemical, fluorogenic FRET1 peptide, fluorescence, powder samples (AID 624066). The following applies: recombinant IDE. The method, boiled down:
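assay system = wild-type recombinant insulin-degrading enzyme, purified | input = IDE at 1 nM final, roughly EC80 | detection = fluorescence intensity at 385 nm emission, 335 nm excitation | replication = triplicate | compound dosing = 10-point semilog series from nominal 100 µM, 1% DMSO final | incubation = continuous kinetic reading every 2 min over 2 h at 22 °C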
`COc1ccc(C(=O)N2CCN(C(=O)C3COc4ccccc4C3)CC2)cc1OC` (stereo unspecified): the IC50 was > 10 µM (inactive).
In the case of `CCN(CC)c1ccc(/C=C2\C(=N)N3N=C(CC(=O)N4CCOCC4)SC3=NC2=O)cc1`, the IC50 is > 100 µM (inactive).
As for `O=C(CSc1nnc(-c2cccc(Cl)c2)n1Cc1ccco1)Nc1ccccc1C(F)(F)F`, the IC50 was > 100 µM (inactive).
`Clc1cccc(-c2nnc(SCc3nc4ccccc4[nH]3)n2Cc2ccco2)c1`: the concentration for half-maximal inhibition (IC50) is 5 µM.
As for `O=C(c1ccc2c(c1)OCCO2)N1CCN(C(=O)C2COc3ccccc3O2)CC1` (stereo unspecified), the IC50 was > 10 µM (inactive).
Consider `CC(Sc1nnc(-c2cccnc2)n1-c1ccccc1F)C(=O)N1CCCc2ccccc21` (stereo unspecified), for which the IC50 was > 100 µM (inactive).
Take `COc1ccc(NC(=O)CSc2nnc(CN3CCOCC3)n2C)cc1Cl`: the IC50 was > 100 µM (inactive).
`Cc1c(CCC(=O)NCCCn2ccnc2)c(=O)oc2cc3oc4c(c3cc12)CCCC4`: the half-inhibitory concentration (IC50) is 5 µM.
With `COc1cccc(-c2nnc(SCc3nc4ccccc4[nH]3)n2Cc2ccco2)c1`, the concentration for half-maximal inhibition (IC50) is 6.4 µM.
The value for `O=c1c2ccccc2sn1-c1cc(S(=O)(=O)N2CCOCC2)ccc1N1CCOCC1` was 0.2 µM; that for `Cn1c(=O)c(C(=O)CN2CCCc3ccccc32)c(N)n(Cc2ccccc2)c1=O` was 0.4 µM; that for `O=C(CSc1nnc(-c2cccc(Cl)c2)n1Cc1ccco1)Nc1ccc2c(c1)OCCO2` was > 100 µM (inactive).
For `O=C(c1ccc2c(c1)OCO2)N1CCCN(C(=O)C2CCc3ccccc3O2)CC1` (stereo unspecified), the IC50 was > 10 µM (inactive).
Take `O=C(CSc1nnc(-c2cccc(Cl)c2)n1Cc1ccco1)Nc1ccc2cn[nH]c2c1`: the IC50 was > 100 µM (inactive).
`COc1ccc(C(=O)N2CCCN(C(=O)C3COc4ccccc4O3)CC2)cc1OC` (stereo unspecified): the IC50 was > 10 µM (inactive).
Consider `Nc1c(C(=O)Nc2nccs2)sc2nc(-c3cccs3)cc(C(F)(F)F)c12`, for which the IC50 was > 100 µM (inactive).
Regarding `COc1ccc(C(=O)N2CCCN(C(=O)C3COc4ccccc4C3)CC2)cc1OC` (stereo unspecified), the IC50 is > 10 µM (inactive).
The value for `O=C(c1ccc2c(c1)OCCO2)N1CCN(C(=O)C2COc3ccccc3C2)CC1` (stereo unspecified) was > 10 µM (inactive); that for `O=C(c1ccc2c(c1)OCCO2)N1CCN(C(=O)C2CCc3ccccc3O2)CC1` (stereo unspecified) was > 10 µM (inactive); that for `O=C(Nc1cccc(C(F)(F)F)c1)c1csc(-c2ccncc2)n1` was 5 µM.
With `O=C(c1ccc2c(c1)OCO2)N1CCN(C(=O)C2CCc3ccccc3O2)CC1` (stereo unspecified), the IC50 is > 10 µM (inactive).
With `COc1cc(/C=C2\SC(=S)N(NC(C)=O)C2=O)ccc1OC(=O)c1ccco1`, the IC50 is > 10 µM (inactive).
For the molecule `O=C(Nc1cc(C(F)(F)F)cc(C(F)(F)F)c1)c1csc(-c2ccncc2)n1`, the IC50 is > 100 µM (inactive).
`Cc1nc(-c2cccnc2)sc1C(=O)Nc1cccc(C(F)(F)F)c1`: the IC50 is > 100 µM (inactive).
As to `COc1ccc(C(=O)N2CCN(C(=O)C3CCc4ccccc4O3)CC2)cc1OC` (stereo unspecified), the IC50 is > 10 µM (inactive).
The value for `O=C(Nc1cccc(C(F)(F)F)c1)c1csc(Cc2cccc(C(F)(F)F)c2)n1` was > 100 µM (inactive); that for `O=C(Nc1cccc(C(F)(F)F)c1)c1csc(-c2cccc(C(F)(F)F)c2)n1` was > 100 µM (inactive).
As to `O=C(Nc1cccc(C(F)(F)F)c1)c1csc(-c2ccccc2)n1`, the IC50 was > 100 µM (inactive).
The value for `Clc1cccc(-c2nnc(SCc3nc4ccccc4[nH]3)n2-c2ccccc2)c1` was “inactive”; that for `O=C(CSc1nnc(-c2cccc(Cl)c2)n1Cc1ccco1)c1ccc2ccccc2c1` was > 100 µM (inactive).
Consider `COc1ccc(-c2nc(C(=O)Nc3cccc(C(F)(F)F)c3)cs2)cc1`, for which the IC50 was > 100 µM (inactive).
The value for `O=C(c1ccc2c(c1)OCO2)N1CCN(C(=O)[C@@H]2COc3ccccc3O2)CC1` was > 10 µM (inactive).
The value for `O=C(c1ccc2c(c1)OCCO2)N1CCCN(C(=O)C2CCc3ccccc3O2)CC1` (stereo unspecified) was > 10 µM (inactive); that for `Cn1c(SCc2nc3ccccc3[nH]2)nnc1-c1cccc(Cl)c1` was > 100 µM (inactive).
Regarding `O=C(c1ccc2c(c1)OCO2)N1CCCN(C(=O)C2COc3ccccc3O2)CC1` (stereo unspecified), the IC50 was > 10 µM (inactive).
`O=C(c1ccc2c(c1)OCO2)N1CCN(C(=O)[C@H]2COc3ccccc3O2)CC1`: the IC50 was > 10 µM (inactive).
The value for `O=C(c1ccc2c(c1)OCO2)N1CCN(C(=O)C2COc3ccccc3O2)CC1` (stereo unspecified) was > 10 µM (inactive); that for `Cc1ccc(C)c(N2C(=N)S/C(=C\c3ccc(-c4ccccc4C(=O)O)o3)C2=O)c1` was “inactive”; that for `O=C(c1ccc2c(c1)OCO2)N1CCCN(C(=O)C2COc3ccccc3C2)CC1` (stereo unspecified) was > 10 µM (inactive).
For `O=C(c1ccc2c(c1)OCCO2)N1CCCN(C(=O)C2COc3ccccc3O2)CC1` (stereo unspecified), the IC50 is > 10 µM (inactive).
As to `Cc1ccc(NC(=O)CSc2nnc(-c3cccc(Cl)c3)n2Cc2ccco2)c(C)c1`, the IC50 is > 100 µM (inactive).
On to `Cc1cccc(-c2nnc(SCc3nc4ccccc4[nH]3)n2Cc2ccco2)c1`, for which the IC50 was 9 µM and 6.4 µM.
Turning to `CCOc1ccc2[nH]c3c(N4CCN(C(=O)c5ccco5)CC4)ncnc3c2c1`, the IC50 result is “inactive”.
The value for `COc1ccc(C(=O)N2CCCN(C(=O)C3CCc4ccccc4O3)CC2)cc1OC` (stereo unspecified) was > 10 µM (inactive); that for `Cc1ccc(-c2nc(C(=O)Nc3cccc(C(F)(F)F)c3)cs2)cc1` was > 100 µM (inactive).
For the molecule `O=C(Nc1ccc2oc(-c3cccnc3)nc2c1)c1ccc2c(c1)OCCO2`, the IC50 was > 100 µM (inactive).
The value for `O=C(c1ccc2c(c1)OCCO2)N1CCCN(C(=O)C2COc3ccccc3C2)CC1` (stereo unspecified) was > 10 µM (inactive).
Take `O=C(O)c1ccccc1NS(=O)(=O)c1cccc(-n2sc3ccccc3c2=O)c1`: the IC50 was 5 µM.
In the case of `O=C(C1CC1)N1CCN(c2ccnc3cc(Cl)ccc23)CC1`, the IC50 is > 100 µM (inactive).
With `COc1ccc(C(=O)N2CCN(C(=O)C3COc4ccccc4O3)CC2)cc1OC` (stereo unspecified), the IC50 was 1.2 µM and > 10 µM (inactive) and > 100 µM (inactive).
The value for `O=C(c1ccc2c(c1)OCO2)N1CCN(C(=O)C2COc3ccccc3C2)CC1` (stereo unspecified) was > 10 µM (inactive).
